In article PMC8799877 (Acta Pharmaceutica Sinica. B, 2021):

Experiments:
BRD4(2) = BRD4(2) (Homo sapiens, UniProt O60885); assay: HTRF bromodomain binding assay, BRD4
[1] = tested on: MV4-11 and RS411 acute leukemia xenograft models; conditions: 5 mg/kg; cited from earlier work
BRD4(1) = BRD4(1) (Homo sapiens, UniProt O60885); assay: HTRF bromodomain binding assay, BRD4
BRD4 = BRD4 (Rattus norvegicus, UniProt A0A8I6A216); assay: Cellular thermal shift assay; format: cell-based; conditions: NRCFs, 10 μmol/L, 4 h, heated from 43 to 61 °C
[2] = MTT cytotoxicity / cell viability in NRCMs; format: cell-based; conditions: Sprague-Dawley, rat, primary neonatal rat cardiac myocytes (NRCMs)
[3] = MTT cytotoxicity / cell viability in NRCFs; format: cell-based; conditions: Sprague-Dawley, rat, primary neonatal rat cardiac fibroblasts (NRCFs)
[4] = In vivo pharmacokinetic study; set-up: species or system male Sprague-Dawley rats; conditions: for CL_F_pred / Vz_F_pred: rats
In short: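 Male SD rats (n = 3) dosed iv at 2 mg/kg or orally at 10 mg/kg. Plasma separated by centrifugation at 4 °C, 6000 rpm, 8 min, and analysed by LC–MS. Parameters reported as mean ± SD.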

[5] = tested on: TGF-β1/Smad2/3 signaling pathway; assay: Ang II-induced TGF-β1/Smad2/3 signaling in NRCFs; format: cell-based, rat; conditions: pretreatment, Western blot
In short: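 Fibroblasts from hearts of 1–3-day-old neonatal SD rats: trypsin (0.8 mg/mL, 4 °C overnight), then collagenase II (0.8 mg/mL), 2 h differential plating. Treated cells lysed in RIPA, protein by BCA, 10% SDS-PAGE, nitrocellulose, 5% nonfat milk block 2 h, primary antibodies 4 °C overnight, secondary 1:10,000 2 h, chemiluminescence, densitometry.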

NRCFs [6] = assay: Ang II-induced cardiac fibroblast activation; format: cell-based, rat; conditions: immunofluorescent staining
In short: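 Treated neonatal rat cardiac fibroblasts fixed in 4% paraformaldehyde overnight, permeabilised with 0.1% Triton X-100 10 min, blocked in 5% BSA 20 min. Anti-α-SMA (1:300) at 4 °C overnight, then Alexa Fluor 488 goat anti-rabbit IgG (1:200) 2 h in the dark, DAPI 15 min. Imaged by laser confocal microscopy; n = 3.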

NRCFs [7] = assay: Wound scratch migration assay; format: cell-based, rat; conditions: C-34 1 μmol/L or JQ1 0.2 μmol/L, Ang II 12 or 24 h
[8] = male, Sprague-Dawley, rat, plasma, iv, 2 mg/kg
[9] = male, Sprague-Dawley, rat, plasma, po, 10 mg/kg

| IC50 (BRD4(2)) [µM] | Compound | also measured |
| --- | --- | --- |
| 7.02 ± 0.517 | Clc1ccc(-c2nc(Nc3ccc(Br)cc3)nc3ccccc23)cc1 [Compound 18] | – |
| – | Cc1nnc2n1-c1sc(C#Cc3cnn(CCCC#Cc4cccc5c4CN(C4CCC(=O)NC4=O)C5=O)c3)c(Cc3ccccc3)c1COC2 (stereo not drawn) [QCA570] | tumor regression [1]: complete and long-lasting tumor regression |
| 8.12 ± 0.084 | COc1ccc(-c2nc(Nc3ccc(S(N)(=O)=O)cc3)nc3ccccc23)cc1 [Compound 35, 4-((4-(4-Methoxyphenyl)quinazolin-2-yl)amino)benzenesulfonamide] | – |
| 1.63 ± 0.212 | NS(=O)(=O)c1ccc(Nc2nc(-c3ccc(Br)cc3)c3ccccc3n2)cc1 [Compound 26] | IC50 (BRD4(1)): 1.6 ± 0.205 µM |
| 4.55 ± 0.658 | NC(=O)CNc1nc(-c2ccc(Cl)cc2)c2ccccc2n1 [Compound 8] | fold more potent than compound 5 (BRD4(2) IC50) (BRD4(2); vs compound 5): about 4 fold |
| 12.9 ± 0.947 | CC(C)c1ccc(Nc2nc(-c3ccc(Cl)cc3)c3ccccc3n2)cc1 [Compound 17] | – |
| 10.3 ± 1.01 | NS(=O)(=O)c1ccc(Nc2nc(-c3ccccc3)c3ccccc3n2)cc1 [Compound 32, 4-((4-Phenylquinazolin-2-yl)amino)benzenesulfonamide] | – |
| 8.314 ± 0.016 | OCCNc1nc(-c2ccc(Cl)cc2)c2ccccc2n1 [Compound 6] | – |
| 9.85 ± 0.993 | NS(=O)(=O)c1ccc(Nc2nc(Nc3ccc(Br)cc3)c3ccccc3n2)cc1 [Compound 52] | fold decrease on potency vs compound 26 (BRD4(2) IC50) (BRD4(2); vs compound 26): ~6 fold |
| 13.6 ± 1.13 | Cc1ccc(-c2nc(Nc3ccc(S(N)(=O)=O)cc3)nc3ccc(C)cc23)cc1 [Compound 34, 4-((6-Methyl-4-(p-tolyl)quinazolin-2-yl)amino)benzenesulfonamide] | – |
| 14.8 ± 1.17 | Clc1ccc(-c2nc(NCCc3c[nH]c4ccccc34)nc3ccccc23)cc1 [Compound 9] | – |
| 4.31 ± 0.18 | Oc1ccc(Nc2nc(-c3ccc(Cl)cc3)c3ccccc3n2)cc1 [Compound 14] | – |
| 3.23 ± 0.089 | Cc1ccc(-c2nc(Nc3ccc(S(N)(=O)=O)cc3)nc3ccccc23)cc1 [Compound 33, 4-((4-(p-Tolyl)quinazolin-2-yl)amino)benzenesulfonamide] | – |
| 12.4 ± 1.09 | CC(C)(CO)Nc1nc(-c2ccc(Cl)cc2)c2ccccc2n1 [Compound 7] | – |
| 5.27 ± 0.367 | CC(C)c1ccc(Nc2nc(-c3ccc(F)cc3)c3ccccc3n2)cc1 [Compound 45] | – |
| 12.6 ± 0.307 | Cc1ccc2nc(Nc3ccc(S(N)(=O)=O)cc3)nc(-c3ccc(Cl)cc3)c2c1 [Compound 25] | – |
| 18.63 ± 0.047 | NS(=O)(=O)c1ccc(CCNc2nc(-c3ccc(F)cc3)c3ccccc3n2)cc1 [Compound 47] | – |
| 1.33 ± 0.628 | O=S(=O)(c1ccc(Nc2nc(-c3ccc(F)cc3)c3ccccc3n2)cc1)N1CCOCC1 [Compound 49] | IC50 (BRD4(1)): 5.95 ± 0.248 µM |
| 3.05 ± 0.484 | O=C(O)c1ccc(Nc2nc(-c3ccc(Cl)cc3)c3ccccc3n2)cc1 [Compound 13] | – |
| 7.05 ± 0.848 | COC(=O)c1ccc(Nc2nc(-c3ccc(Cl)cc3)c3ccccc3n2)cc1 [Compound 12] | – |
| 15.1 ± 1.18 | NS(=O)(=O)c1ccc(Nc2nc(-c3cccc(Cl)c3)c3ccccc3n2)cc1 [Compound 24] | – |
| 9.91 ± 0.996 | COc1ccc(-c2nc(Nc3ccccc3S(N)(=O)=O)nc3ccccc23)cc1 [Compound 36] | – |
| 0.242 ± 0.049 | NS(=O)(=O)c1ccc(Nc2nc(-c3ccc(F)cc3)c3ccccc3n2)cc1 [Compound 28] | BRD4 thermal stabilization (CETSA, Western blot) (BRD4): could efficiently stabilize BRD4 from 43 to 61 °C; IC50 at 24 h [2]: 19.1 ± 1.4 µM; IC50 (BRD4(1)): 0.286 ± 0.046 µM; IC50 at 24 h [3]: 48.2 ± 1.68 µM; AUC(0-inf) [4, 8]: 7130 ng·h/mL; AUC(0-t) [4, 8]: 7100 ng·h/mL; Cmax [4, 8]: 2820 ng/mL; MRT last [4, 8]: 3.46 h; half-life [4, 8]: 3.13 h; bioavailability ([4]; male, Sprague-Dawley, rat, plasma, oral, 10 mg/kg): 43.1%; AUC(0-inf) [4, 9]: 15400 ng·h/mL; AUC(0-t) [4, 9]: 15300 ng·h/mL; Cmax [4, 9]: 2170 ng/mL; MRT last [4, 9]: 4.27 h; Tmax [4, 9]: 2.67 h; half-life [4, 9]: 1.77 h; CL_F_pred ([4]; iv 2 mg/kg): 4.67 mL/min/kg; Vz_F_pred ([4]; iv 2 mg/kg): 1.27 L/kg; CL_F_pred ([4]; po 10 mg/kg): 12 mL/min/kg; Vz_F_pred ([4]; po 10 mg/kg): 1.77 L/kg |
| 4.76 ± 0.678 | NS(=O)(=O)c1ccc(Nc2nc(-c3cccc4ccccc34)c3ccccc3n2)cc1 [Compound 41, 4-((4-(Naphthalen-1-yl)quinazolin-2-yl)amino)benzenesulfonamide] | – |

| IC50 (BRD4(2)) [µM] | Compound | also measured |
| --- | --- | --- |
| 3.33 ± 0.522 | COC(=O)c1ccc(-c2nc(Nc3ccccc3S(N)(=O)=O)nc3ccccc23)cc1 [Compound 39] | – |
| > 20 | NS(=O)(=O)c1ccc(Nc2nc(-c3ccc(OCc4ccccc4)cc3)c3ccccc3n2)cc1 [Compound 42, 4-((4-(4-(Benzyloxy)phenyl)quinazolin-2-yl)amino)benzenesulfonamide] | – |
| 0.589 ± 0.052 | NS(=O)(=O)c1ccccc1Nc1nc(-c2ccc(F)cc2)c2ccccc2n1 [Compound 29] | IC50 (BRD4(1)): 0.615 ± 0.127 µM |
| 6.69 ± 0.825 | O=S(=O)(c1ccccc1Nc1nc(-c2ccc(F)cc2)c2ccccc2n1)N1CCOCC1 [Compound 48] | – |
| 6.12 ± 0.258 | NS(=O)(=O)c1ccc(CNc2nc(-c3ccc(F)cc3)c3ccccc3n2)cc1 [Compound 46] | – |
| 7.62 ± 0.882 | COC(=O)c1cccc(-c2nc(Nc3ccc(S(N)(=O)=O)cc3)nc3ccccc23)c1 [Compound 40] | – |
| 1.53 ± 0.185 | NS(=O)(=O)c1ccc(Nc2nc(-c3ccc(Cl)cc3)c3ccccc3n2)cc1 [Compound 19] | IC50 (BRD4(1)): 3.37 ± 0.528 µM; fold more active in comparison to compound 15 (BRD4(2) IC50) (BRD4(2); vs compound 15): about 7 fold |
| 3.07 ± 0.584 | O=C(c1ccc(Nc2nc(-c3ccc(F)cc3)c3ccccc3n2)cc1)N1CCOCC1 [Compound 50] | – |
| 8.62 ± 0.164 | Cc1ccc(Nc2nc(-c3ccc(Cl)cc3)c3ccccc3n2)cc1 [Compound 16] | – |
| 10.6 ± 0.367 | Clc1ccc(-c2nc(Nc3ccccc3)nc3ccccc23)cc1 [Compound 15] | – |
| 9.04 ± 0.956 | COC(=O)c1ccc(CNc2nc(-c3ccc(Cl)cc3)c3ccccc3n2)cc1 [Compound 11] | – |
| 2.07 ± 0.625 | O=C(O)c1ccc(CNc2nc(-c3ccc(F)cc3)c3ccccc3n2)cc1 [Compound 44, 4-(((4-(4-Fluorophenyl)quinazolin-2-yl)amino)methyl)benzoic acid] | IC50 (BRD4(1)): 5.13 ± 0.626 µM |
| 0.424 ± 0.038 | NS(=O)(=O)c1ccc(Nc2nc(-c3ccc(C(F)(F)F)cc3)c3ccccc3n2)cc1 [Compound 31] | IC50 (BRD4(1)): 0.687 ± 0.054 µM |
| 3.21 ± 0.206 | NS(=O)(=O)c1ccccc1Nc1nc(-c2ccc(Br)cc2)c2ccccc2n1 [Compound 27] | – |
| > 20 | NS(=O)(=O)c1cccc(Nc2nc(-c3ccc(Cl)cc3)c3ccccc3n2)c1 [Compound 21] | – |
| 3.88 ± 0.589 | O=S(=O)(c1ccc(Nc2nc(-c3ccc(Cl)cc3)c3ccccc3n2)cc1)N1CCOCC1 [Compound 20] | – |
| 0.688 ± 0.016 | N#Cc1ccc(-c2nc(Nc3ccc(S(N)(=O)=O)cc3)nc3ccccc23)cc1 [Compound 30] | IC50 (BRD4(1)): 0.588 ± 0.024 µM |
| 3.65 ± 0.562 | CNC(=O)c1ccc(-c2nc(Nc3ccc(S(N)(=O)=O)cc3)nc3ccccc23)cc1 [Compound 37] | – |
| 13.3 ± 1.12 | Clc1ccc(-c2nc(NCc3ccco3)nc3ccccc23)cc1 [Compound 10] | – |
| – | Cc1sc2c(c1C)C(c1ccc(Cl)cc1)=N[C@@H](CC(=O)OC(C)(C)C)c1nnc(C)n1-2 [JQ1] | BRD4 thermal stabilization (CETSA, Western blot) (BRD4): in close accordance with that obtained for JQ1; Ang II-induced upregulation of TGF-β1, p-Smad2 and p-Smad3 [5]: comparable to those by JQ1 treatment; α-SMA fluorescence intensity after Ang II stimulation (NRCFs [6]): this effect was reversed; Ang II-induced cell migration (wound scratch assay) (NRCFs [7]): effectively inhibited the enhanced cell migration induced by Ang II |
| 19.7 ± 1.3 | NS(=O)(=O)c1ccc(Nc2nc(-c3ccccc3Cl)c3ccccc3n2)cc1 [Compound 23] | – |
| 0.925 ± 0.081 | O=C(O)c1ccc(Nc2nc(-c3ccc(F)cc3)c3ccccc3n2)cc1 [Compound 43, 4-((4-(4-Fluorophenyl)quinazolin-2-yl)amino)benzoic acid] | IC50 (BRD4(1)): 4.47 ± 0.361 µM |
| 5.17 ± 0.614 | COC(=O)c1ccc(-c2nc(Nc3ccc(S(N)(=O)=O)cc3)nc3ccccc23)cc1 [Compound 38] | – |
